ChEMBL document CHEMBL4725435, “Second Generation of Zafirlukast Derivatives with Improved Activity against the Oral Pathogen Porphyromonas gingivalis” (ACS Med Chem Lett, 2020)
The source made the active and inactive calls. The rule behind the calls is not given here.

Assays:
Porphyromonas gingivalis [1] = assay: Antibacterial activity against Porphyromonas gingivalis 381 assessed as bacterial growth inhibition at 1 to 100 uM treated for 24 hrs by WST1 assay relative to control; format: functional
Summary of the method: (§1)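 P. gingivalis 381 read by colorimetric WST-1 after 24 h. Derivatives were tested at 1, 10 and 100 μM. Tetracycline was run at 2.81 μM and ZAF at 25 and 50 μM as positive controls, with DMSO as negative control. Percent growth inhibition is versus medium-only cultures. Derivatives had 6 independent replicates per condition; controls had 36.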

Porphyromonas gingivalis [2] = assay: Antibacterial activity against Porphyromonas gingivalis 381 assessed as bacterial growth inhibition at 1 uM treated for 24 hrs by WST1 assay relative to control; format: functional; details: read-out: GI; summary of the method: as §1
Porphyromonas gingivalis [3] = assay: Antibacterial activity against Porphyromonas gingivalis 381 assessed as bacterial growth inhibition at 100 uM treated for 24 hrs by WST1 assay relative to control; format: functional; details: read-out: GI; summary of the method: as §1
Porphyromonas gingivalis [4] = assay: Antibacterial activity against Porphyromonas gingivalis 381 assessed as bacterial growth inhibition at 10 uM treated for 24 hrs by WST1 assay relative to control; format: functional; details: read-out: GI; summary of the method: as §1
[5] = system: Aggregatibacter actinomycetemcomitans; assay: Antibacterial activity against Aggregatibacter actinomycetemcomitans JP2 assessed as bacterial growth inhibition at 1 to 100 uM treated for 24 hrs by WST1 assay; format: functional, organism-based; details: dose microM 1-100, time 24.0 hrs
Summary of the method: (§2)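 WST-1 colorimetric growth assay across oral bacterial species, 24 h exposure. DMSO as negative control. Positive controls were ZAF at 25 and 50 μM, or penicillin/streptomycin 1X (100 U/mL penicillin, 100 μg/mL streptomycin). Percent growth inhibition is relative to cultures in medium only, averaged from six independent replicates per condition.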

[6] = Cytotoxicity against hTERT-immortalized human OKF6 cells assessed as reduction in cell density at 10 uM incubated for 24 hrs by trypan blue dye based light inverted microscopic analysis; details: okf6, 24 h
Summary of the method: (§3)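 OKF6 cells were imaged by microscopy after 24 h treatment, with derivatives at 10 μM, to judge cell morphology and density from whole-well images. Medium-only and DMSO wells served as negative controls. Staurosporine 8 μM and ZAF 25 μM served as positive controls.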

Veillonella parvula = assay: Antibacterial activity against Veillonella parvula ATCC 10790 assessed as bacterial growth inhibition at 1 to 100 uM treated for 24 hrs by WST1 assay; format: functional, organism-based; details: dose microM 1-100, time 24.0 hrs; summary of the method: as §2
Porphyromonas gingivalis [7] = assay: Bactericidal activity against Porphyromonas gingivalis 381 assessed as growth inhibition at 100 uM treated for 24 hrs under anaerobic conditions followed by culturing in blood agar plate and measured after 5 days of incubation in an anaerobic chamber by CFU assay relative to control; format: functional; details: read-out: GI
Summary of the method: (§4)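 P. gingivalis 381 was exposed in media for 24 h at 1, 10 or 100 μM, then grown on blood agar plates for 5 days under anaerobic conditions and counted as CFUs/mL. Percent inhibition = 100 × [CFUs/mL control − CFUs/mL experimental]/CFUs/mL control, versus medium-only bacteria. Six independent replicates per condition for test compounds, 12 for controls (tetracycline 2.81 μM, ZAF 25/50 μM, DMSO).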

Porphyromonas gingivalis [8] = assay: Bactericidal activity against Porphyromonas gingivalis 381 assessed as growth inhibition at 10 uM treated for 24 hrs under anaerobic conditions followed by culturing in blood agar plate and measured after 5 days of incubation in an anaerobic chamber by CFU assay; format: functional, organism-based; summary of the method: as §4
[9] = Cytotoxicity against hTERT-immortalized human OKF6 cells assessed as large and flattened cell morphology at 10 uM incubated for 24 hrs by trypan blue dye based light inverted microscopic analysis; details: okf6, 24 h; summary of the method: as §3
[10] = Cytotoxicity against hTERT-immortalized human OKF6 cells assessed as cell viability at 1 uM incubated for 24 hrs by Annexin V-FITC/propidium iodide staining based flow cytometric analysis relative to control; details: read-out: Activity
Summary of the method: (§5)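 OKF6/hTERT oral keratinocytes were treated for 24 h, then apoptosis and necrosis were assessed by flow cytometry. DMSO served as negative control; staurosporine 8 μM and ZAF 25 μM served as positive controls. Data come from two independent experiments run in duplicate, with at least 10,000 events analysed per condition.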

[11] = Cytotoxicity against hTERT-immortalized human OKF6 cells assessed as cell viability at 10 uM incubated for 24 hrs by Annexin V-FITC/propidium iodide staining based flow cytometric analysis relative to control; details: read-out: Activity; summary of the method: as §5
Porphyromonas gingivalis [12] = assay: Antibacterial activity against Porphyromonas gingivalis 381 assessed as bacterial growth inhibition at 50 uM treated for 24 hrs by WST1 assay relative to control; format: functional; details: read-out: GI; summary of the method: as §1
Porphyromonas gingivalis [13] = assay: Antibacterial activity against Porphyromonas gingivalis 381 assessed as bacterial growth inhibition at 25 uM treated for 24 hrs by WST1 assay relative to control; format: functional; details: read-out: GI; summary of the method: as §1
[14] = Cytotoxicity against hTERT-immortalized human OKF6 cells assessed as reduction in cell density at 25 uM incubated for 24 hrs by trypan blue dye based light inverted microscopic analysis; details: okf6, 24 h; summary of the method: as §3
[15] = Cytotoxicity against hTERT-immortalized human OKF6 cells assessed as small and rounded cell morphology at 25 uM incubated for 24 hrs by trypan blue dye based light inverted microscopic analysis; details: okf6, 24 h; summary of the method: as §3
Porphyromonas gingivalis [16] = assay: Antibacterial activity against Porphyromonas gingivalis 381 assessed as bacterial growth inhibition at 2.81 uM treated for 24 hrs by WST1 assay relative to control; format: functional; details: read-out: GI; summary of the method: as §1
[17] = Cytotoxicity against hTERT-immortalized human OKF6 cells assessed as reduction in cell density at 8 uM incubated for 24 hrs by trypan blue dye based light inverted microscopic analysis; details: okf6, 24 h
Summary of the method: (§6)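 Immortalized oral keratinocytes (OKF6/hTERT) were exposed for 24 h to test compounds at 10 μM. Controls were staurosporine at 8 μM or zafirlukast at 25 μM (positive) and medium only or DMSO (negative). Whole-well microscope images were then scored qualitatively for cell density and morphology (size, shape, spacing between cells).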

[18] = Cytotoxicity against hTERT-immortalized human OKF6 cells assessed as small and rounded cell morphology at 8 uM incubated for 24 hrs by trypan blue dye based light inverted microscopic analysis; details: okf6, 24 h; summary of the method: as §6
Porphyromonas gingivalis [19] = assay: Bactericidal activity against Porphyromonas gingivalis 381 assessed as growth inhibition at 1 uM treated for 24 hrs under anaerobic conditions followed by culturing in blood agar plate and measured after 5 days of incubation in an anaerobic chamber by CFU assay relative to control; format: functional, organism-based; summary of the method: as §4
[20] = Cytotoxicity against hTERT-immortalized human OKF6 cells assessed as small and rounded cell morphology at 10 uM incubated for 24 hrs by trypan blue dye based light inverted microscopic analysis; details: okf6, 24 h; summary of the method: as §6
[21] = dose microM 1-100, time 24.0 hrs

COc1ccc(Cc2cn(C)c3ccccc23)cc1C(=O)NS(=O)(=O)c1ccc([N+](=O)[O-])cc1
growth inhibition (GI) (Porphyromonas gingivalis [1]; dose microM 1-100): 0%

COc1ccc(Cc2cn(C)c3ccccc23)cc1C(=O)NS(=O)(=O)c1cccc(F)c1
inhibition of growth at 1 µM (Porphyromonas gingivalis [2]): 14%
inhibition of growth at 100 µM (Porphyromonas gingivalis [3]): 73%
inhibition of growth at 10 µM (Porphyromonas gingivalis [4]): 57%
growth inhibition (GI) [5]: inactive
Activity [6]: Non-Toxic
growth inhibition (GI) (Veillonella parvula): inactive
inhibition of growth at 100 µM (Porphyromonas gingivalis [7]): 100%
Activity (Porphyromonas gingivalis [8]): inactive
Activity [9]: Non-Toxic
viability at 24 h, 1 µM [10]: 76%
viability at 24 h, 10 µM [11]: 49%

COc1ccc(Cc2cn(C)c3ccc([N+](=O)[O-])cc23)cc1C(=O)NS(=O)(=O)c1ccccc1F
inhibition of growth at 1 µM (Porphyromonas gingivalis [2]): 53%
inhibition of growth at 100 µM (Porphyromonas gingivalis [3]): 58%
inhibition of growth at 10 µM (Porphyromonas gingivalis [4]): 59%

COc1ccc(Cc2c[nH]c3ccccc23)cc1C(=O)NS(=O)(=O)c1ccc2ccccc2c1
growth inhibition (GI) (Porphyromonas gingivalis [1]; [21]): inactive

COc1ccc(Cc2cn(C)c3ccc([N+](=O)[O-])cc23)cc1C(=O)NS(=O)(=O)c1ccc(F)cc1
inhibition of growth at 100 µM (Porphyromonas gingivalis [3]): 58%
inhibition of growth at 10 µM (Porphyromonas gingivalis [4]): 59%

COc1ccc(Cc2cn(C)c3ccccc23)cc1C(=O)NS(=O)(=O)c1ccccc1F
inhibition of growth at 100 µM (Porphyromonas gingivalis [3]): 55%

COc1ccc(Cc2cn(C)c3ccc([N+](=O)[O-])cc23)cc1C(=O)NS(=O)(=O)c1cccc([N+](=O)[O-])c1
inhibition of growth at 1 µM (Porphyromonas gingivalis [2]): 53%
inhibition of growth at 100 µM (Porphyromonas gingivalis [3]): 58%
inhibition of growth at 10 µM (Porphyromonas gingivalis [4]): 59%

COc1cc(C(=O)NS(=O)(=O)c2ccccc2C)ccc1Cc1cn(C)c2ccc(NC(=O)OC3CCCC3)cc12 [ZAFIRLUKAST]
inhibition of growth at 50 µM (Porphyromonas gingivalis [12]): 68%
inhibition of growth at 25 µM (Porphyromonas gingivalis [13]): 70%
Activity [14]: Toxic
Activity [15]: Toxic

COc1ccc(Cc2c[nH]c3ccccc23)cc1C(=O)NS(=O)(=O)c1ccccc1F
growth inhibition (GI) (Porphyromonas gingivalis [1]; [21]): inactive

COc1ccc(Cc2cn(C)c3ccccc23)cc1C(=O)NS(=O)(=O)c1ccccc1C
inhibition of growth at 1 µM (Porphyromonas gingivalis [2]): 16%
inhibition of growth at 100 µM (Porphyromonas gingivalis [3]): 74%
inhibition of growth at 10 µM (Porphyromonas gingivalis [4]): 56%

COc1ccc(Cc2cn(C)c3ccc([N+](=O)[O-])cc23)cc1C(=O)NS(=O)(=O)c1ccc2ccccc2c1
inhibition of growth at 100 µM (Porphyromonas gingivalis [3]): 58%
inhibition of growth at 10 µM (Porphyromonas gingivalis [4]): 57%

COc1ccc(Cc2cn(C)c3ccccc23)cc1C(=O)NS(=O)(=O)c1ccc2ccccc2c1
inhibition of growth at 100 µM (Porphyromonas gingivalis [3]): 58%
growth inhibition (GI) [5]: inactive
Activity [6]: Toxic
growth inhibition (GI) (Veillonella parvula): inactive
inhibition of growth at 100 µM (Porphyromonas gingivalis [7]): 100%
Activity (Porphyromonas gingivalis [8]): inactive
Activity [9]: Non-Toxic
viability at 24 h, 1 µM [10]: 76%
viability at 24 h, 10 µM [11]: 49%

COc1ccc(Cc2cn(C)c3ccc([N+](=O)[O-])cc23)cc1C(=O)NS(=O)(=O)c1ccccc1
inhibition of growth at 1 µM (Porphyromonas gingivalis [2]): 0%

CN(C)[C@@H]1C(O)=C(C(N)=O)C(=O)[C@@]2(O)C(O)=C3C(=O)c4c(O)cccc4[C@@](C)(O)[C@H]3C[C@@H]12 [TETRACYCLINE]
inhibition of growth at 2.81 µM (Porphyromonas gingivalis [16]): 51%

CN[C@@H]1C[C@H]2O[C@@](C)([C@@H]1OC)n1c3ccccc3c3c4c(c5c6ccccc6n2c5c31)C(=O)NC4 [STAUROSPORINE]
Activity [17]: Toxic
Activity [18]: Toxic

COc1ccc(Cc2cn(C)c3ccccc23)cc1C(=O)NS(=O)(=O)c1ccc(F)cc1
inhibition of growth at 100 µM (Porphyromonas gingivalis [3]): 58%
inhibition of growth at 10 µM (Porphyromonas gingivalis [4]): 59%
growth inhibition (GI) [5]: inactive
Activity [6]: Non-Toxic
growth inhibition (GI) (Veillonella parvula): inactive
inhibition of growth at 100 µM (Porphyromonas gingivalis [7]): 100%
Activity (Porphyromonas gingivalis [8]): inactive
Activity [9]: Non-Toxic
viability at 24 h, 1 µM [10]: 76%
viability at 24 h, 10 µM [11]: 49%

COc1ccc(Cc2cn(C)c3ccc([N+](=O)[O-])cc23)cc1C(=O)NS(=O)(=O)c1cccc(F)c1
inhibition of growth at 1 µM (Porphyromonas gingivalis [2]): 53%
inhibition of growth at 100 µM (Porphyromonas gingivalis [3]): 58%
inhibition of growth at 10 µM (Porphyromonas gingivalis [4]): 59%
growth inhibition (GI) [5]: inactive
Activity [6]: Toxic
growth inhibition (GI) (Veillonella parvula): inactive
inhibition of growth at 100 µM (Porphyromonas gingivalis [7]): 100%
Activity (Porphyromonas gingivalis [8]): Active
Activity (Porphyromonas gingivalis [19]): Active
Activity [20]: Toxic
viability at 24 h, 1 µM [10]: 76%
viability at 24 h, 10 µM [11]: 49%

COc1ccc(Cc2cn(C)c3ccc([N+](=O)[O-])cc23)cc1C(=O)NS(=O)(=O)c1ccc([N+](=O)[O-])cc1
inhibition of growth at 1 µM (Porphyromonas gingivalis [2]): 53%
inhibition of growth at 100 µM (Porphyromonas gingivalis [3]): 58%
inhibition of growth at 10 µM (Porphyromonas gingivalis [4]): 59%
growth inhibition (GI) [5]: inactive
Activity [6]: Toxic
growth inhibition (GI) (Veillonella parvula): inactive
inhibition of growth at 100 µM (Porphyromonas gingivalis [7]): 100%
Activity (Porphyromonas gingivalis [8]): Active
Activity (Porphyromonas gingivalis [19]): Active
Activity [20]: Toxic
viability at 24 h, 1 µM [10]: 76%
viability at 24 h, 10 µM [11]: 49%

COc1ccc(Cc2c[nH]c3ccccc23)cc1C(=O)NS(=O)(=O)c1ccc(F)cc1
growth inhibition (GI) (Porphyromonas gingivalis [1]; [21]): inactive

COc1ccc(Cc2cn(C)c3ccccc23)cc1C(=O)NS(=O)(=O)c1cccc([N+](=O)[O-])c1
inhibition of growth at 1 µM (Porphyromonas gingivalis [2]): 18%
inhibition of growth at 100 µM (Porphyromonas gingivalis [3]): 58%
inhibition of growth at 10 µM (Porphyromonas gingivalis [4]): 50%
growth inhibition (GI) [5]: inactive
Activity [6]: Non-Toxic
growth inhibition (GI) (Veillonella parvula): inactive
inhibition of growth at 100 µM (Porphyromonas gingivalis [7]): 100%
Activity (Porphyromonas gingivalis [8]): inactive
Activity [9]: Non-Toxic
viability at 24 h, 1 µM [10]: 76%
viability at 24 h, 10 µM [11]: 49%
growth inhibition (GI) (Porphyromonas gingivalis [1]; dose microM 1-100): 18%
